Assay results taken from ChEMBL document CHEMBL1123129, “Hypolipidemic activity of indan-1,3-dione derivatives in rodents” (J Med Chem, 1985).

Columns and labels:
[1] = target: Acetyl-CoA carboxylase 1 (Mus musculus) (UniProt Q5SWU9); assay: In Vivo effect for the hypolipidemic activity on Acetyl-CoA carboxylase in CF1 mice after 16 days administered orally at a dose of 20 mg/kg; format: functional, organism-based; set-up: dose 20 mg/kg
Outline: (§1)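 CF1 male mice are dosed orally at 10–60 mg/kg per day for 16 days, with 1% CMC as the control vehicle. Liver is homogenized at 10% in 0.25 M sucrose + 0.001 M EDTA, pH 7.2. Enzymes are assayed by literature methods, with Lowry protein. Activity is given as % of control (X ± SD, N = 6), with p from Student's t test.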

[2] = target: T1, Cholesterol 7-alpha-hydroxylase (Cytochrome P450 7A1) (Mus musculus, UniProt Q64505); assay: In vitro percent Cholesterol 7-alpha-hydroxylase activity in mouse CF1 liver microsomes at 50 uM; set-up: species or system Microsome; conditions: read-out: Control
T1 sequence (Q64505 whole entry): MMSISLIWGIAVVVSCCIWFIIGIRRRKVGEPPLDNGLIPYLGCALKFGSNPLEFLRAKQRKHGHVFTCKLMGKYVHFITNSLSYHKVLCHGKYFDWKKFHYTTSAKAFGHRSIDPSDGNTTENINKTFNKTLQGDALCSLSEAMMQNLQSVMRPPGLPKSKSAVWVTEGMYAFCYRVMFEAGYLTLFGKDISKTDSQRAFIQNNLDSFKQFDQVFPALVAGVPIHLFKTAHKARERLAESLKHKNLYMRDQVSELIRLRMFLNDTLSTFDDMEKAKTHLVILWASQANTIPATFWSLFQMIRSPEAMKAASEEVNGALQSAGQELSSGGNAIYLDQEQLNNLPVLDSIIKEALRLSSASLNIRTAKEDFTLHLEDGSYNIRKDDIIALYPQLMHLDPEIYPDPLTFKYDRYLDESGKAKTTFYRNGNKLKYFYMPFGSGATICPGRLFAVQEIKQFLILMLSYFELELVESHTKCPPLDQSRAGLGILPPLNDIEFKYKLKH
Outline: (§2)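 Mouse liver enzymes assayed in vitro on 10% homogenates of CF1 male mouse liver, with test drug added at 50–200 μM. Each enzyme follows a published procedure. Protein is measured by Lowry. Activity is given as % of untreated control (X ± SD, N = 6).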

Rattus norvegicus [3] = assay: Compound was evaluated for the hypolipidemic activity at 20 mg/kg per day orally for 14 days on triglycerides content in rat liver; format: functional; conditions: route oral
Outline: (§3)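 Male Sprague–Dawley rats were dosed orally for 14 days. Liver, small intestine and a 24-h fecal collection were lipid-extracted. Extracts were assayed for cholesterol (modified Liebermann–Burchard), triglyceride (enzymatic kit), neutral lipids, phospholipids and protein. Values are % of 1% CMC vehicle control, mean ± SD, N = 6.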

Mus musculus [4] = species on record: Mus musculus; assay: In Vitro evaluation for the CF1 liver enzyme activity on Hepatic lipoprotein lipase at concentration 100 uM; format: functional; outline: as §2
Rattus norvegicus [5] = assay: Compound was evaluated for the hypolipidemic activity at 20 mg/kg per day orally for 14 days on neutral lipids content in rat feces.; format: functional; conditions: route oral; outline: as §3
Mus musculus [6] = assay: Hypolipidemic activity in CF1 male mice at a dose of 20 mg/kg per day, serum triglyceride measured on the 16th day; format: functional
Outline: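 CF1 male mice (~30 g) were given 20 mg/kg per day ip at 11:00 a.m.; N = 6 per group. Tail-vein serum was collected in nonheparinized microcapillaries. Cholesterol was measured on days 9 and 16 by modified Liebermann–Burchard on duplicate 25 µL samples. Triglyceride was measured on day 16 in a separate group, duplicate 50 µL. Values are % control ± SD; Student's t test.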

Mus musculus [7] = assay: Compound was evaluated for the hypolipidemic activity in CF1 male mice at a dose of 10 mg/kg orally for Serum cholesterol at 16th day; format: functional; conditions: route oral
Outline: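 CF1 male mice received the agent orally in 1% CMC at 10–60 mg/kg per day. Tail-vein blood was taken on days 9 and 16. Serum cholesterol was measured by modified Liebermann–Burchard on duplicate 25-µL samples, and serum triglyceride on day 16 in duplicate 50-µL samples. Values are % of vehicle control, mean ± SD, N = 6; Student's t test.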

[8] = target: T2, Sterol O-acyltransferase 1 (Mus musculus) (UniProt Q61263); assay: In Vivo effect for the hypolipidemic activity on Acyl-COA cholesterol acyltransferase in CF1 mice after 16 days of oral administration at a dose of 40 mg/kg; format: functional, organism-based; set-up: dose 40 mg/kg; outline: as §1
T2 sequence (whole entry): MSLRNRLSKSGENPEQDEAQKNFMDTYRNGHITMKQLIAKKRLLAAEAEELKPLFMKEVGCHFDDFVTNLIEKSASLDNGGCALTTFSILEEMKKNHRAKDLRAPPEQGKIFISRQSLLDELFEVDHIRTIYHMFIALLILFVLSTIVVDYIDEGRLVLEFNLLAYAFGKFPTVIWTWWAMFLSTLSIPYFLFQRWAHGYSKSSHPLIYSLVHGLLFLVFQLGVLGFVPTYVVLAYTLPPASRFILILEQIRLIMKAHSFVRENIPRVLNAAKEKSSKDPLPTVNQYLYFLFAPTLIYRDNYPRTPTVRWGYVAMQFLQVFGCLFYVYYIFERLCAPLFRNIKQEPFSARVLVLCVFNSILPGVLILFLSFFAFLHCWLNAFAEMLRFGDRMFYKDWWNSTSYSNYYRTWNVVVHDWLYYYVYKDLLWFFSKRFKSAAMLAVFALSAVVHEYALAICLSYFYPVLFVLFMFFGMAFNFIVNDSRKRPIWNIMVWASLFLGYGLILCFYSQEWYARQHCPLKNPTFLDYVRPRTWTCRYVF

Rattus norvegicus [9] = assay: Compound was evaluated for the hypolipidemic activity at 20 mg/kg per day orally for 14 days on triglycerides content in rat feces.; format: functional; conditions: route oral; outline: as §3
Mus musculus [10] = assay: In Vivo effect for the hypolipidemic activity on Acetyl-coenzyme A synthetase in CF1 mice after 16 days of oral administration at a dose of 10 mg/kg; format: functional; outline: as §1
Rattus norvegicus [11] = assay: Compound was evaluated for the hypolipidemic activity at 20 mg/kg per day orally for 14 days on cholesterol content in rat lipoprotein chylomicron; format: functional; conditions: route oral
Outline: (§4)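 Male Sprague–Dawley rats (~300 g) were dosed orally each day. Blood was drawn from the abdominal vein. Lipoprotein fractions (chylomicron, VLDL, LDL, HDL) were separated by the Hatch–Lees and Havel methods. Each fraction was assayed for cholesterol, triglyceride (enzymatic kit), neutral lipids, phospholipids and Lowry protein. Values are % of 1% CMC vehicle control, N = 6.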

[12] = target: Acetyl-coenzyme A synthetase, cytoplasmic (Mus musculus) (UniProt Q9QXG4); assay: In Vivo effect for the hypolipidemic activity on Acetyl-coenzyme A synthetase in CF1 mice after 16 days of oral administration at a dose of 60 mg/kg; format: functional, organism-based; set-up: dose 60 mg/kg; outline: as §1
Sequence of Acetyl-coenzyme A synthetase, cytoplasmic (Mus musculus) (Q9QXG4 whole entry): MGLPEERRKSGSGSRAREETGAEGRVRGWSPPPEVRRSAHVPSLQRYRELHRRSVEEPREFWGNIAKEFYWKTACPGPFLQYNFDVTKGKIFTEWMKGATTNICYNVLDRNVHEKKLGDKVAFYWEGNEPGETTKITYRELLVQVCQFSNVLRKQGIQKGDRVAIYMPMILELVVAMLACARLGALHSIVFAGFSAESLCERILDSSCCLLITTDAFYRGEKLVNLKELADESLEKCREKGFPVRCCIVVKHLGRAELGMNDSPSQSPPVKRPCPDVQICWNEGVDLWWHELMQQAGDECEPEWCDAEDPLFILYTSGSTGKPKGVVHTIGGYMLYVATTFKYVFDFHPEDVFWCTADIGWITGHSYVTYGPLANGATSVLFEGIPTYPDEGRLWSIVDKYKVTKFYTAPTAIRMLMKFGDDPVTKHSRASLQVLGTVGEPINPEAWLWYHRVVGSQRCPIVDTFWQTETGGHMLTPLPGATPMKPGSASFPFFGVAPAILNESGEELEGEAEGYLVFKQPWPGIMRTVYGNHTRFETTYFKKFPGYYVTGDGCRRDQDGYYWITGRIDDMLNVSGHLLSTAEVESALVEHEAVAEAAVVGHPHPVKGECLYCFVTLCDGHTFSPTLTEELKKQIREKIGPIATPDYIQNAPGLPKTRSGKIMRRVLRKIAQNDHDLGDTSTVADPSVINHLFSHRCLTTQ

Mus musculus [13] = assay: In Vivo effect for the hypolipidemic activity on phosphatidate phosphohydrolase in CF1 mice after 16 days administered orally at a dose of 60 mg/kg; format: organism-based; set-up: dose 60 mg/kg; outline: as §1
Rattus norvegicus [14] = assay: Compound was evaluated for the hypolipidemic activity at 20 mg/kg per day orally for 14 days on phospholipids content in rat VLDL; format: functional; conditions: route oral; outline: as §4
Mus musculus [15] = assay: In Vivo effect for the hypolipidemic activity on Hepatic lipoprotein lipase in CF1 mice after 16 days administered orally at a dose of 40 mg/kg; format: functional; conditions: route oral; outline: as §1
[16] = target: T2, Sterol O-acyltransferase 1 (Mus musculus); assay: In Vitro evaluation for the CF1 liver enzyme activity on Acyl cholesterol acyltransferase at concentration 100 uM; format: functional, tissue-based
Outline: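 Liver was taken from CF1 male mice and made into 10% homogenates, which were incubated with test compound at 50, 100 or 200 µM. Each enzyme was assayed by its literature method, and protein was measured by Lowry. N = 6. Activity is expressed as % of untreated control ± SD.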

Rattus norvegicus [17] = assay: Compound was evaluated for the hypolipidemic activity at 20 mg/kg per day orally for 14 days on protein content in rat VLDL; format: functional; conditions: route oral; outline: as §4
Rattus norvegicus [18] = assay: Compound was evaluated for the hypolipidemic activity in Sprague-Dawley rats at a dose of 20 mg/kg orally for Serum triglyceride at 9th day; format: functional; conditions: route oral
Outline: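 Sprague–Dawley male rats (~350 g) received 20 mg/kg per day orally, with 1% CMC as the vehicle control; N = 6. Tail-vein blood was taken between 8:00 and 9:30 a.m. on days 9 and 16 and spun for 3 min to obtain serum. Cholesterol was measured by a modified Liebermann–Burchard reaction and triglyceride by kit. Values are % control ± SD; significance by Student's t test.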

Mus musculus [19] = species on record: Mus musculus; assay: In Vitro evaluation for the CF1 liver enzyme activity on Mitochondrial citrate exchange at concentration 100 uM; format: functional; outline: as §2
[20] = target: T1, Cholesterol 7-alpha-hydroxylase (Cytochrome P450 7A1); assay: In vivo effect on Cholesterol 7-alpha-hydroxylase activity in CF1 mice after 16 days at 60 mg/kg oral dose; format: functional, organism-based; set-up: dose 60 mg/kg, route oral; conditions: read-out: Control; outline: as §1

Control [1]: 107% | activity at 50 µM [2]: 106% | Control [8]: 42% | Control [12]: 99% | Control [16]: 63% | activity at 384 h [20]: 60%
Compound: COc1ccc(C2C(=O)c3ccccc3C2=O)cc1 [ANISINDIONE]
Control (Rattus norvegicus [3]): 37% | Control (Mus musculus [4]): 94% | Control (Rattus norvegicus [5]): 101% | Serum triglyceride, % of control (Mus musculus [6]): 42% | Control (Mus musculus [7]): 63% | Control (Rattus norvegicus [9]): 118% | Control (Mus musculus [10]): 83% | Control (Rattus norvegicus [11]): 96% | Control (Mus musculus [13]): 100% | Control (Rattus norvegicus [14]): 128% | Control (Mus musculus [15]): 89% | Control (Rattus norvegicus [17]): 106% | Control (Rattus norvegicus [18]): 73% | Control (Mus musculus [19]): 38%
